Measured values reported in ChEMBL document CHEMBL5661979, “Pharmacological inhibition of BMK1 suppresses tumor growth through promyelocytic leukemia protein” (Cancer Cell, 2010).

How the values were obtained:
[1] = Inhibition of PCTAIRE2/ICK in human HeLa cells lysate at 2 uM pre incubated for 15 mins followed by ADP acyl phosphate probe addition and measured after 10 mins by LC-MS/MS analysis relative to control; conditions: 25 min, condition cancer
[2] = target: Tyrosine-protein kinase receptor UFO (Homo sapiens, UniProt P30530); experiment: Inhibition of AXL in human HeLa cells lysate pre incubated for 15 mins followed by ADP acyl phosphate probe addition and measured after 10 mins by LC-MS/MS analysis; assay type: subcellular
In short: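 KiNativ-type profiling in HeLa lysate (5 mg/mL total protein). Lysate preincubated 15 min with inhibitor at 50, 10, 2, 0.8 or 0 μM, then ATP or ADP acylphosphate probe added (5 μM final) for 10 min. Reaction stopped with urea and analysed by targeted MS, using up to four fragment ions per kinase peptide-probe conjugate. % inhibition calculated against untreated lysate. Duplicate reactions.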

[3] = target: Phosphatidylinositol 3-kinase catalytic subunit type 3 (Homo sapiens, UniProt Q8NEB9); experiment: Inhibition of PIK3C3 in human HeLa cells lysate pre incubated for 15 mins followed by ATP acyl phosphate probe addition and measured after 10 mins by LC-MS/MS analysis; assay type: subcellular
[4] = target: Casein kinase I isoform alpha (Homo sapiens, UniProt P48729); experiment: Inhibition of CK1alpha in human HeLa cells lysate at 50 uM pre incubated for 15 mins followed by ATP acyl phosphate probe addition and measured after 10 mins by LC-MS/MS analysis relative to control; assay type: subcellular; conditions: time 25.0 min
Chain of Casein kinase I isoform alpha (P48729 2-337 limits assumed): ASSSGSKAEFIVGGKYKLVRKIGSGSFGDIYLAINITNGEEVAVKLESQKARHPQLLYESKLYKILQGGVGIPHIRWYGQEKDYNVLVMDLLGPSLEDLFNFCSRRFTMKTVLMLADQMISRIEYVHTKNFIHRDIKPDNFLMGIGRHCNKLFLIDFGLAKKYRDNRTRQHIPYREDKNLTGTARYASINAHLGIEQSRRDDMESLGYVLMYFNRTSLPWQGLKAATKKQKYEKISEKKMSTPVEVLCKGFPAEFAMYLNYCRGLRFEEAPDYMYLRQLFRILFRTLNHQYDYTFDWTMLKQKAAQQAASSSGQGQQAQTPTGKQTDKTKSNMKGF

[5] = target: Hepatocyte growth factor receptor (Homo sapiens, UniProt P08581); experiment: Inhibition of MET in human HeLa cells lysate at 2 uM pre incubated for 15 mins followed by ATP acyl phosphate probe addition and measured after 10 mins by LC-MS/MS analysis relative to control; assay type: subcellular; conditions: time 25.0 min
Chain of Hepatocyte growth factor receptor (P08581 whole entry): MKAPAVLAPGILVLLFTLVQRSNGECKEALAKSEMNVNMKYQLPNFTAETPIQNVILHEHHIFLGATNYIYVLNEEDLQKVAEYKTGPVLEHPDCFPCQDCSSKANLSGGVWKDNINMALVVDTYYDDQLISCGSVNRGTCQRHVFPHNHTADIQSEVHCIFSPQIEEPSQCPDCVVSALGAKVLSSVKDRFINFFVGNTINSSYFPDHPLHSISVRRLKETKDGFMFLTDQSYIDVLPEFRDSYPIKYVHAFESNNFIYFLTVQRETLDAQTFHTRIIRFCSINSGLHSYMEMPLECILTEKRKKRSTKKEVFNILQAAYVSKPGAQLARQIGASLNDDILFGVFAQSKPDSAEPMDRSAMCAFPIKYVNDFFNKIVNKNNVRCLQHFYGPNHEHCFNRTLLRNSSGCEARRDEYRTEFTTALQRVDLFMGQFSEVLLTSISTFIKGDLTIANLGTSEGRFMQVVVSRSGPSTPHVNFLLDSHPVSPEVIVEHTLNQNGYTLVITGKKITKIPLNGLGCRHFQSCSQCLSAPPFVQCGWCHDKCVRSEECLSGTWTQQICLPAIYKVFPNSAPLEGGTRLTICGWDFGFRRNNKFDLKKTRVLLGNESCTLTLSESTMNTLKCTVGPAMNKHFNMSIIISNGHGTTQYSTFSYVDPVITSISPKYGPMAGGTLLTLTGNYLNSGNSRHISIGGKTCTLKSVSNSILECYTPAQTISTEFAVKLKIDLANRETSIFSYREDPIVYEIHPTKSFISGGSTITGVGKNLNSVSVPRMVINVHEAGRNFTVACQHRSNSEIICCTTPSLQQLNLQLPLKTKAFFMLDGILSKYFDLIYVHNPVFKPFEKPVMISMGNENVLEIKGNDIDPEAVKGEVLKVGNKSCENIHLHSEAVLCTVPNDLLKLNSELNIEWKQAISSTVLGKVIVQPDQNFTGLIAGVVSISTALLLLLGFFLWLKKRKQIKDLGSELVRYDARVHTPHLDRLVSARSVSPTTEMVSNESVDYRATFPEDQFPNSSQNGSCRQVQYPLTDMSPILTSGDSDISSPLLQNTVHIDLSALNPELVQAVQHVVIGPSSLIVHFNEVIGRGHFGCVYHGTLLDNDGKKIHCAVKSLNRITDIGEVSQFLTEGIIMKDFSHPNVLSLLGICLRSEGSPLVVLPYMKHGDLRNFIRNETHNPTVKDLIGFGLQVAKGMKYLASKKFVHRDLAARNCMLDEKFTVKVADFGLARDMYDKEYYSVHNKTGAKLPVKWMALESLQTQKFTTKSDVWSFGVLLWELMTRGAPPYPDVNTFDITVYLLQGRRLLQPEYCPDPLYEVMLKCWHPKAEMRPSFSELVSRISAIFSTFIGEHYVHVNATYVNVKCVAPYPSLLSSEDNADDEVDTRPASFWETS

[6] = target: Serine/threonine-protein kinase tousled-like 2 (Homo sapiens, UniProt Q86UE8); experiment: Inhibition of TLK2 in human HeLa cells lysate at 50 uM pre incubated for 15 mins followed by ADP acyl phosphate probe addition and measured after 10 mins by LC-MS/MS analysis relative to control; assay type: subcellular; conditions: time 25.0 min
[7] = target: Tyrosine-protein kinase ABL (Homo sapiens, UniProt P00519+P42684); experiment: Inhibition of ABL1/2 in human HeLa cells lysate at 2 uM pre incubated for 15 mins followed by ATP acyl phosphate probe addition and measured after 10 mins by LC-MS/MS analysis relative to control; assay type: subcellular; conditions: time 25.0 min
Chain of Tyrosine-protein kinase ABL (P00519 whole entry, looked up, the tested form may be a part): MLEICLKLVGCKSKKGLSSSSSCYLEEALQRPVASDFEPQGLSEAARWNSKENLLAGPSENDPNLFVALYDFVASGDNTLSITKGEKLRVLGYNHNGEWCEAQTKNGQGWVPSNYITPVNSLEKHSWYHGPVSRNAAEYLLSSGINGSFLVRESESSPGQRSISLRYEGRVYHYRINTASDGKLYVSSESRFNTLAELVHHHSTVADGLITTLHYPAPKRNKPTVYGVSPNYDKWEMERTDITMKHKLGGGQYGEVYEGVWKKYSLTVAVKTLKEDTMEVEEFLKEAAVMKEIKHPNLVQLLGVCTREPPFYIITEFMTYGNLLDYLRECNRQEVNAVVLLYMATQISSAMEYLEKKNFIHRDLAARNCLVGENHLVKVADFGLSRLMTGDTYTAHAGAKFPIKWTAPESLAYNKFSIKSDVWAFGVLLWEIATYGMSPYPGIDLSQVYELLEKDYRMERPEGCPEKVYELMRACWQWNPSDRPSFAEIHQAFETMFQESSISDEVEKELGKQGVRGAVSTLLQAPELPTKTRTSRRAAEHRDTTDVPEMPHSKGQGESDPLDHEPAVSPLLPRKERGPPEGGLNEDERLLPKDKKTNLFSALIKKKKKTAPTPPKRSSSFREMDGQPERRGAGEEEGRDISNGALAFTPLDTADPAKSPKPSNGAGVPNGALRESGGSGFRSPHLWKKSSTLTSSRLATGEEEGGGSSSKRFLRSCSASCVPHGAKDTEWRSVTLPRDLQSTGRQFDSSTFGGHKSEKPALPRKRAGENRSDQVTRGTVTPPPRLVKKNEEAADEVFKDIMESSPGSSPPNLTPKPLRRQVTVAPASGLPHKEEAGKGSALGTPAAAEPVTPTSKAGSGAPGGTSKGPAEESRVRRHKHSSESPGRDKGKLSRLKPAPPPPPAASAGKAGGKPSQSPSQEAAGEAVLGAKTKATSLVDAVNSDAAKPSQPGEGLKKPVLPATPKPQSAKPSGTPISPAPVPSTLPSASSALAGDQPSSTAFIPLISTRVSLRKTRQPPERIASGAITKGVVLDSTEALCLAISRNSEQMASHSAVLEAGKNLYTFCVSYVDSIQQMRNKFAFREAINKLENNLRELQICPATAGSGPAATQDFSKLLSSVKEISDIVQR
Chain of Tyrosine-protein kinase ABL (P42684 whole entry, looked up, the tested form may be a part): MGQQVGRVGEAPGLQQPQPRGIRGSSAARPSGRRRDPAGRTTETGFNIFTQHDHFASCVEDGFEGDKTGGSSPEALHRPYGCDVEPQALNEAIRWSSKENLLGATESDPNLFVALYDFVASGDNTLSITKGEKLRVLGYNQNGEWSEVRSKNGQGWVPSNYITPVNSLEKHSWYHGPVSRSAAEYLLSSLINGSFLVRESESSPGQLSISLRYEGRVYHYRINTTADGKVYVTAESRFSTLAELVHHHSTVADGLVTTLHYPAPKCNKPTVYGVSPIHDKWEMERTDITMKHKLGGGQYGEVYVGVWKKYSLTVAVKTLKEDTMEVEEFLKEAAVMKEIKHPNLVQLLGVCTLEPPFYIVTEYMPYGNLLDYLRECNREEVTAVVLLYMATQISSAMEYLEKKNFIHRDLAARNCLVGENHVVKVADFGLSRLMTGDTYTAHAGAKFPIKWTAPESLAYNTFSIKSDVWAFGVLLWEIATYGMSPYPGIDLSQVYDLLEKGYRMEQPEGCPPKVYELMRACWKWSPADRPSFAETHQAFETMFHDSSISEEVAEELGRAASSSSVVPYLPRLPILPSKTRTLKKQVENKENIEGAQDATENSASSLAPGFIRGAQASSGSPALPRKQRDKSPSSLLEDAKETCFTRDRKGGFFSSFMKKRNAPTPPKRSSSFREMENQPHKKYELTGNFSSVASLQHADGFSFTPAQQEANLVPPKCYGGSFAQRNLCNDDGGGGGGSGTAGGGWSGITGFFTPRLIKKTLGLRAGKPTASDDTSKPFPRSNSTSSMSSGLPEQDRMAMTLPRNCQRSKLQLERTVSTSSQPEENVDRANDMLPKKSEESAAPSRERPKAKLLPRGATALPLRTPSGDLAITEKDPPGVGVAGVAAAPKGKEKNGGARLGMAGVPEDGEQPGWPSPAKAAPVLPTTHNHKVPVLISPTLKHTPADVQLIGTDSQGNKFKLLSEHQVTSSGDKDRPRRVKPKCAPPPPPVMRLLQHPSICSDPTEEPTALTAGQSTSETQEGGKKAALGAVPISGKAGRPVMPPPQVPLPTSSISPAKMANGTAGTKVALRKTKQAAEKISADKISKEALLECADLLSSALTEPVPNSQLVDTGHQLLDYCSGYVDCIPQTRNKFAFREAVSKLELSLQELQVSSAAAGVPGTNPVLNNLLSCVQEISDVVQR
In short: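 HeLa cell lysates (5 mg/mL total protein) were preincubated with inhibitor at 0, 0.8, 2, 10 or 50 μM for 15 min. ATP or ADP acylphosphate probe was then added (5 μM final) for 10 min, and reactions were stopped with urea. Up to four fragment ions per kinase probe-peptide were quantified by targeted MS. % inhibition was taken relative to untreated lysate. Run in duplicate.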

[8] = Toxicity in C57Bl/6 mouse assessed as body weight at 50 mg/kg, ip for 14 days (reference value: 0.2 to 0.208 kg); assay type: organism-based; conditions: in vivo, 336 h, time 14 day
[9] = target: Dual specificity protein kinase CLK3 (Homo sapiens, UniProt P49761); experiment: Inhibition of CLK3 in human HeLa cells lysate at 50 uM pre incubated for 15 mins followed by ADP acyl phosphate probe addition and measured after 10 mins by LC-MS/MS analysis relative to control; assay type: subcellular; conditions: time 25.0 min
[10] = target: T1, Phosphatidylinositol 5-phosphate 4-kinase type-2 gamma (Homo sapiens) (UniProt Q8TBX8); experiment: Inhibition of PIP5K2C LIP1 site in human HeLa cells lysate at 2 uM pre incubated for 15 mins followed by ATP acyl phosphate probe addition and measured after 10 mins by LC-MS/MS analysis relative to control; assay type: subcellular; conditions: time 25.0 min
T1 sequence (whole entry): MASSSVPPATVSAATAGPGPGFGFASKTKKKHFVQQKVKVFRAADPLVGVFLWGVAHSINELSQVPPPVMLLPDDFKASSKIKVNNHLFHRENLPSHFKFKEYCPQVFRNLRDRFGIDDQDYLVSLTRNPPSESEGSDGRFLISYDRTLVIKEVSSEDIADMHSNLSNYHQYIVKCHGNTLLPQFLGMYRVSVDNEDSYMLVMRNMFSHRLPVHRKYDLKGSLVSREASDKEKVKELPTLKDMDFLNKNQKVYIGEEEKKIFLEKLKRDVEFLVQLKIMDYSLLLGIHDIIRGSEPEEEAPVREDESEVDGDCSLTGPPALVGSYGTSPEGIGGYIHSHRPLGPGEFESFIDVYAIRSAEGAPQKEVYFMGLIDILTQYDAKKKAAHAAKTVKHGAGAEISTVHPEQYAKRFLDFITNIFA

[11] = target: T2, Serine/threonine-protein kinase Chk1 (Homo sapiens) (UniProt O14757); experiment: Inhibition of CHK1 in human HeLa cells lysate at 50 uM pre incubated for 15 mins followed by ATP acyl phosphate probe addition and measured after 10 mins by LC-MS/MS analysis relative to control; assay type: subcellular; conditions: time 25.0 min
T2 sequence (whole entry): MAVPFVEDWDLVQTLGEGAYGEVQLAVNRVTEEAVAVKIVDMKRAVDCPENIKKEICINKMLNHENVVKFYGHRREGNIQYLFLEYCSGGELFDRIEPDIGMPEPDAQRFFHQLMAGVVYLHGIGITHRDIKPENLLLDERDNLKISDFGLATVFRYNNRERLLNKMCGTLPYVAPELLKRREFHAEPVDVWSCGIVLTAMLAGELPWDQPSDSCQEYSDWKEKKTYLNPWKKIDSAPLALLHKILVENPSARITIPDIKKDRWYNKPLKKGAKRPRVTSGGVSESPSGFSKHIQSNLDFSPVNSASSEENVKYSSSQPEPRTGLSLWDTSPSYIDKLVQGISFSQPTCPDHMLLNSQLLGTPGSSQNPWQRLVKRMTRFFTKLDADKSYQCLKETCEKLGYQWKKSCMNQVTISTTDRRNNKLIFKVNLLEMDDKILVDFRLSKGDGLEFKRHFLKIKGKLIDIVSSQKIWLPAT

[12] = target: Serine/threonine-protein kinase Nek1 (Homo sapiens) (UniProt Q96PY6); experiment: Inhibition of NEK1 in human HeLa cells lysate at 2 uM pre incubated for 15 mins followed by ATP acyl phosphate probe addition and measured after 10 mins by LC-MS/MS analysis relative to control; assay type: subcellular; conditions: time 25.0 min
[13] = target: Cyclin-dependent kinase 8/19 (Homo sapiens, UniProt P49336+Q9BWU1); experiment: Inhibition of CDK8/CDK11 in human HeLa cells lysate pre incubated for 15 mins followed by ATP acyl phosphate probe addition and measured after 10 mins by LC-MS/MS analysis; assay type: subcellular
In short: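 KiNativ profiling in HeLa lysate (5 mg/mL total protein). Lysate incubated 15 min with inhibitor at 50, 10, 2, 0.8 or 0 μM. ATP or ADP acylphosphate probe then added (5 μM final) and reacted 10 min. Reaction stopped with urea and analysed by targeted MS, using up to four fragment ions per kinase peptide-probe conjugate. % inhibition taken against untreated lysate. Run in duplicate.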

[14] = target: Serine/threonine-protein kinase N2 (Homo sapiens, UniProt Q16513); experiment: Inhibition of PKN2 in human HeLa cells lysate pre incubated for 15 mins followed by ATP acyl phosphate probe addition and measured after 10 mins by LC-MS/MS analysis; assay type: subcellular
Chain of Serine/threonine-protein kinase N2 (Q16513 whole entry): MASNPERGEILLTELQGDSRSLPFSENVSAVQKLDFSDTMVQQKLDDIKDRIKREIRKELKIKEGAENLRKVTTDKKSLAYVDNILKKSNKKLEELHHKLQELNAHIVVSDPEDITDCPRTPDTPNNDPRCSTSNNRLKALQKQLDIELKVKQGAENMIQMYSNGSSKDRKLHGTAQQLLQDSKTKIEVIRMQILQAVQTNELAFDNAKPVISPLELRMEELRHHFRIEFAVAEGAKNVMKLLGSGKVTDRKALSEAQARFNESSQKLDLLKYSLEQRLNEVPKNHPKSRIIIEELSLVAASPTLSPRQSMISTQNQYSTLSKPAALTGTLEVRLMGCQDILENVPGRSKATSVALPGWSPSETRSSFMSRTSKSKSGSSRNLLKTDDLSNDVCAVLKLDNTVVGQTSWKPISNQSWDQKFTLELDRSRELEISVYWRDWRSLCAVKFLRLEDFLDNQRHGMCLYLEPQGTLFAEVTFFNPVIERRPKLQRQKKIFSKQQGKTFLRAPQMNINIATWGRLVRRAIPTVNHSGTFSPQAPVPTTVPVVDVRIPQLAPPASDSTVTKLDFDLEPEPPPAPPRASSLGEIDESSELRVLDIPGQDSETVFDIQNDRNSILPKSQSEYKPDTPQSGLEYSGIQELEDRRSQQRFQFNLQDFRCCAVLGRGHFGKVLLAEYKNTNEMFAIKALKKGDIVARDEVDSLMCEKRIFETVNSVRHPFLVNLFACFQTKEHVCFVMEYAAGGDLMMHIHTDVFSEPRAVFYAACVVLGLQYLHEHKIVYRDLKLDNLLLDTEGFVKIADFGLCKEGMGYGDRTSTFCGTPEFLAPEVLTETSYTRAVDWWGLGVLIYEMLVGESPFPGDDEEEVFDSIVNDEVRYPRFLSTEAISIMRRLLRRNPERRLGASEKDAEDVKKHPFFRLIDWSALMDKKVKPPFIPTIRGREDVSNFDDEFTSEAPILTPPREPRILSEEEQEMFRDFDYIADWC

For `CCOc1cc(N2CCC(O)CC2)ccc1Nc1ncc2c(n1)N(C)c1ccccc1C(=O)N2C`, the inhibition at 2 µM [1] was 1.2%, the IC50 [2] was over 50 µM and the IC50 [3] was over 50 µM. For the same compound, the inhibition [4] was 0.1%, the inhibition [5] was 38% and the inhibition [6] was -2.4%. It also gave an inhibition [7] of 11.5%, an Activity [8] of 0.02 kg and an inhibition [9] of 32.6%. For the same compound, the inhibition [10] was -3.7%, the inhibition [11] was -0.4% and the inhibition [12] was 6.1%. For the same compound, the IC50 [13] was over 50 µM and the IC50 [14] was over 50 µM.
